Assay results pooled from the literature.
Each line is one published result; the experiments were not run side by side. Values after ≈ are worked out from the molar mass of the structure shown.

| SMILES | organism | test | system | setting | endpoint | value |
| --- | --- | --- | --- | --- | --- | --- |
| Cc1ccc(Cn2cc(C(=O)NN)c(=O)c3cc(Oc4ccccc4)ccc32)cc1 | Trypanosoma cruzi | parasite growth | MRC5 | intracellular, amastigote | EC50 | 44000 nM |
| CC1(F)CN(C(=O)Cn2c(=O)c(C(=O)NCc3ccc(Cl)cc3)cc3nc(N4CCN(CC(=O)O)C4=O)cnc32)C1 | Human betaherpesvirus 5 | viral replication, inhibitor | AD169 |  | EC50 | 1270 nM |
| CN(C)c1cc(NC(=O)Cc2cncnc2)c(O)c2c1C[C@H]1C[C@H]3[C@H](N(C)C)C(O)=C(C(N)=O)C(=O)[C@@]3(O)C(O)=C1C2=O | Mycobacterium tuberculosis | microbial growth, broth dilution | H37RV | 7 days, pH 7.4 | MIC | 0.4 µg/mL (≈ 0.675 µM) |
| OC(Cn1cncn1)(Cn1cncn1)c1ccc(F)cc1F | Trypanosoma cruzi | parasite growth, resazurin |  | 24 h, trypomastigote | IC50 | 23600 nM |
| O=C(Cn1ccnc1[N+](=O)[O-])NCc1ccccc1 | Trypanosoma cruzi | parasite growth | MRC5 | intracellular, amastigote | EC50 | 1600 nM |
| O=C(Cn1ccnc1[N+](=O)[O-])NCc1ccccc1 | Trypanosoma cruzi | parasite growth, absorbance | MRC5 | intracellular, amastigote | IC50 | 2000 to 5000 nM |
| CN(C)c1cc(NC(=O)Cc2ncccn2)c(O)c2c1C[C@H]1C[C@H]3[C@H](N(C)C)C(O)=C(C(N)=O)C(=O)[C@@]3(O)C(O)=C1C2=O | Mycobacterium tuberculosis | microbial growth, broth dilution | H37RV | 7 days, pH 7.4 | MIC | 0.8 µg/mL (≈ 1.35 µM) |
| CN1CCN(c2cnc3c(cc(C(=O)NCc4ccc(Cl)cc4)c(=O)n3CC(=O)N3CC(C)(F)C3)n2)C1=O | Human betaherpesvirus 5 | viral replication, inhibitor | AD169 |  | EC50 | 130 nM |
